Measurements pooled from the literature.
Lines come from different studies, so protocols differ.
Target: Tyrosine-protein kinase Mer (MERTK, Homo sapiens, UniProt Q12866)
One construct used (Q12866 21-999): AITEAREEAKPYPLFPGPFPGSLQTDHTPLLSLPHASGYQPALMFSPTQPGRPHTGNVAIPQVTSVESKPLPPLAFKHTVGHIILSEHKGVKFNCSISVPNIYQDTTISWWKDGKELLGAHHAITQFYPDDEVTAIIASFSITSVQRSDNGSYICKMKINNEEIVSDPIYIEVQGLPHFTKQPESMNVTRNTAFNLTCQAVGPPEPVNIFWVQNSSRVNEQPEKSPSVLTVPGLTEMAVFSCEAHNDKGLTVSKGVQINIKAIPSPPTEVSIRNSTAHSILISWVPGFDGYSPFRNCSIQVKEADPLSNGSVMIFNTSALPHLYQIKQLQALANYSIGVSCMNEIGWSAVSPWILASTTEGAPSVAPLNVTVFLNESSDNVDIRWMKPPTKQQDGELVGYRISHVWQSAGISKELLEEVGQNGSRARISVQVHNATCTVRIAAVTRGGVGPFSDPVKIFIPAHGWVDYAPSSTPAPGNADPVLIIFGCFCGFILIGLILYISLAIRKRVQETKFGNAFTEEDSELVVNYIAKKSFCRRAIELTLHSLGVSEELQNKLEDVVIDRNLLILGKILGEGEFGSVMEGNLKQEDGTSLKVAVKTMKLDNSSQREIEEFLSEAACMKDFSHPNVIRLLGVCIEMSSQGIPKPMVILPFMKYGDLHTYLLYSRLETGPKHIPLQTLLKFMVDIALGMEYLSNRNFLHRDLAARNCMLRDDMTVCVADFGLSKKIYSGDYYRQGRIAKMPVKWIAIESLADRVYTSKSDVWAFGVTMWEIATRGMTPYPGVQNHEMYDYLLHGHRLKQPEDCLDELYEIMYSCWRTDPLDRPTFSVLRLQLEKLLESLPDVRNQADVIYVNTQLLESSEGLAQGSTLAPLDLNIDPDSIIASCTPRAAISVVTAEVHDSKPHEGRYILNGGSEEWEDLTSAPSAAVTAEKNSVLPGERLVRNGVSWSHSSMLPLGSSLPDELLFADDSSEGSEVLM

SMILES | assay | conditions | quantity | value
CC/C(=N\NC(=O)NCc1cccc(O)c1)c1ccc(O)c(C)c1O | enzyme activity, inhibitor | 0.1 µM | inhibition | 5%
CN1CC(Oc2cnc(C#N)cc2-c2ccn3nc(NC(=O)C4CC4)cc3c2)C1 | enzyme activity, inhibitor | 1 µM | inhibition | 0%
CN1CCC2(CC1)NC(=O)c1c(c3ccc(Cl)c(Cl)c3n1C)C2C#N (racemic) | thermal stability, DSF | 10 µM | ΔTm | -0.4 °C
CCN(CC)CCNC(=O)c1c(C)[nH]c(/C=C2\C(=O)Nc3ccc(F)cc32)c1C | enzyme activity, inhibitor | 0.3 µM | inhibition | 94%
Cc1cc(NC(=O)c2cccc3cc(-c4cccc5[nH]nc(N)c45)ccc23)ccc1F | enzyme activity, inhibitor | 0.1 µM | activity vs control | 96%
O=C(Nc1cnn(-c2csc(C(=O)NC3COC3)c2)c1)Nc1c(F)cccc1Cl | enzyme activity, inhibitor | 5 µM | remaining activity | 77.1%
O=C1NC(=O)c2cc(Nc3ccc(F)cc3)c(Nc3ccc(F)cc3)cc21 | cell-free assay | 0.5 µM | remaining signal | 97.4%
Cn1c2c(c3ccc(Cl)c(Cl)c31)C(C#N)C1(CCNCC1)NC2=O (racemic) | thermal stability, DSF | 10 µM | ΔTm | 0.5 °C
CNC(=O)c1cc(Oc2ccc(NC(=O)Nc3ccc(Cl)c(C(F)(F)F)c3)cc2)ccn1 | enzyme activity, inhibitor | 0.3 µM | inhibition | 26%
CCCS(=O)(=O)Nc1ccc(F)c(C(=O)c2c[nH]c3ncc(-c4ccc(Cl)cc4)cc23)c1F | enzyme activity, inhibitor | 1 µM | inhibition | < 10%
CCN1CCC2(CC1)NC(=O)c1c(c3ccc(Cl)c(Cl)c3n1C)C2C#N (racemic) | thermal stability, DSF | 10 µM | ΔTm | 1 °C
CCN(CC)c1ccc(C2=NNC(=O)CC2C)cc1[N+](=O)[O-] (stereo not drawn) | enzyme activity, inhibitor | 10 µM | remaining activity | 97%
Nc1ncnc2occ(-c3ccc(NC(=O)Nc4cc(C(F)(F)F)ccc4F)cc3)c12 | cell-free assay | 20 µM | remaining signal | 0.25%
CNCc1ccccc1-c1csc([C@@H](C)Nc2nc(C)nc3cc(OC)c(OC)cc23)c1 | cell-free assay, competition with immobilised ligand | 1 µM | remaining binding | 61%
Cc1ccc(Nc2nccc(N(C)c3ccc4c(C)n(C)nc4c3)n2)cc1S(N)(=O)=O | enzyme activity, inhibitor | 0.3 µM | inhibition | 32%
CO[C@H]1CC[C@H](CNc2ccc(S(=O)(=O)NC(=O)c3ccc(N4CCN(CC5=C(c6ccc(Cl)cc6)CC(C)(C)CC5)CC4)cc3Oc3cnc4[nH]ccc4c3)cc2[N+](=O)[O-])CC1 | cell-free assay, competition with immobilised ligand | 1 µM | remaining binding | 85%
COc1cc2c(N3CCN(C(=O)Nc4ccc(OC(C)C)cc4)CC3)ncnc2cc1OCCCN1CCCCC1 | cell-free assay | 0.5 µM | remaining signal | 106%
CCCCN(CCCC)C(=O)CN1C[C@H](c2cc(OC)c3c(c2)OCO3)[C@@H](C(=O)O)[C@@H]1CC(C)(C)CCC | cell-free assay, competition with immobilised ligand | 1 µM | remaining binding | 100%
COc1cc2ncnc(Nc3ccc(Oc4ccccc4)c(C)c3C)c2cc1OC | enzyme activity, inhibitor | 1 µM | inhibition | 28%
Cn1c2c(c3ccccc31)C(C#N)C(C)(C)NC2=O (stereo not drawn) | thermal stability, DSF | 10 µM | ΔTm | 0.8 °C
CC(C)CC(=O)N1CCc2nc(-c3ccc(Br)cc3)nc(N(C)Cc3ccccc3)c2C1 | cell-free assay, competition with immobilised ligand | 0.1 µM | remaining binding | 100%
Cn1c2c(c3ccc(Cl)c(Cl)c31)C(C#N)C(C)(C)NC2=O (stereo not drawn) | thermal stability, DSF | 10 µM | ΔTm | -0.9 °C
O=C(NS(=O)(=O)c1ccc(NCC2CCOCC2)c([N+](=O)[O-])c1)c1ccc(N2CCN(Cc3ccc(C(F)(F)F)cc3-c3ccc(Cl)cc3)CC2)cc1Oc1cnc2[nH]ccc2c1 | cell-free assay, competition with immobilised ligand | 1 µM | remaining binding | 100%
CC1(C)NC(=O)c2[nH]c3c(Cl)c(Cl)ccc3c2C1C#N (stereo not drawn) | thermal stability, DSF | 10 µM | ΔTm | -1.1 °C
Cc1c[nH]c2nccc(Oc3c(F)cc(Nc4cc(Cl)nc(N)n4)cc3F)c12 | cell-free assay, competition with immobilised ligand | 0.1 µM | remaining binding | 100%
O=C1Nc2ccc(Cl)cc2C1=Cc1cc(Cl)c(O)c(Cl)c1 | cell-free assay | 0.5 µM | remaining signal | 88.4%
O=C(NC[C@@H]1[C@H]2CN(C(=O)OCc3cc(C(F)(F)F)cc(C(F)(F)F)c3)C[C@@H]12)c1ccc2[nH]nnc2c1 | cell-free assay, competition with immobilised ligand | 1 µM | remaining binding | 100%
CC(C)(C)c1nc2c(s1)c1nc(N)ncc1c1ccc(NS(=O)(=O)c3c(F)cccc3F)c(F)c12 | enzyme activity, inhibitor, radiometric | 1 µM | remaining activity | 124%
CNC(=O)Nc1ccc2c(c1)[C@@]1(CC2)OC(=O)N(CC(=O)N(Cc2ccc(F)cc2)[C@@H](C)C(F)(F)F)C1=O | cell-free assay, competition with immobilised ligand | 1 µM | remaining binding | 100%
Cc1ccc(NC(=O)c2ccc(C)c(C(F)(F)F)c2)cc1C#Cc1nn(C2CCC(O)CC2)c2ncnc(N)c12 (stereo not drawn) | cell-free assay | 10 µM | remaining signal | 0%
